# ChEMBL document CHEMBL3870321, “Substituted 4-morpholine N-arylsulfonamides as γ-secretase inhibitors” (Eur J Med Chem, 2016)
# Target: T1, Cytochrome P450 3A4 (Homo sapiens, UniProt P08684)
# Assay: Inhibition of recombinant human CYP3A4 expressed in baculovirus infected insect cells preincubated for 30 mins using fluorescent substrate
# Format: ADME
# Conditions: not given
# T1 sequence (P08684 whole entry): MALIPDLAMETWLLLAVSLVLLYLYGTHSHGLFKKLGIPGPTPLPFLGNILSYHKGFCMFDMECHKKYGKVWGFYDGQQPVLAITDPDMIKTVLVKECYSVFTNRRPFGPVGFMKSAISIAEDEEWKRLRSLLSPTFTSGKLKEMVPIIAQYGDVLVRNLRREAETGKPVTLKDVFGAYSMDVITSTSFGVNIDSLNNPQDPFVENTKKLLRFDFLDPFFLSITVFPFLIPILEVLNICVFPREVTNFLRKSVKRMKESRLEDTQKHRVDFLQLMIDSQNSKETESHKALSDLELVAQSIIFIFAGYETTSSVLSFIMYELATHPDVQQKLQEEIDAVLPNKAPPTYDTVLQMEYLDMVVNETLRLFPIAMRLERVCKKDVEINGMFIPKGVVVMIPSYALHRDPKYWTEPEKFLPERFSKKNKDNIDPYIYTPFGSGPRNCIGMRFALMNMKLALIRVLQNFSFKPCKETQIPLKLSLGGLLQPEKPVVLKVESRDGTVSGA
row,SMILES,IC50
1,O=C(C(O)C1([C@H]2COC[C@@H](C3CC3)N2S(=O)(=O)c2ccc(Cl)cc2)CC1)N1C2CCC1CC(N1CCCCC1)C2 (stereo not given in full),> 30000 nM
2,O=C(CC1([C@H]2COC[C@@H](C3CC3)N2S(=O)(=O)c2ccc(F)cc2)CC1)N1CCN(CCO)CC1,6900 nM
3,O=C(CC1([C@H]2COC[C@@H](C3CC3)N2S(=O)(=O)c2ccc(Cl)cc2)CC1)N1CC2CCC(C1)N2CCO,< 400 nM
4,O=C(CC1([C@H]2COC[C@@H](C3CC3)N2S(=O)(=O)c2ccc(Cl)cc2)CC1)N1C2CCC1CC(N1CCCCC1)C2 (stereo not given in full),2000 nM
5,CC(=O)N1C2CCC1CN(C(=O)CC1([C@H]3COC[C@@H](C4CC4)N3S(=O)(=O)c3ccc(Cl)cc3)CC1)C2,4300 nM

# More lines, now with the values ahead:
row,IC50,SMILES
1,17000 nM,CC(=O)N1CCN(C(=O)CC2([C@H]3COC[C@@H](C4CC4)N3S(=O)(=O)c3ccc(F)cc3)CC2)CC1
2,> 30000 nM,O=C(CC1([C@H]2CO[C@H]3CCC[C@H]3N2S(=O)(=O)c2ccc(Cl)cc2)CC1)N1CC[C@@H](O)C1
3,2200 nM,C[C@H]1CN(C(C)(C)CO)CCN1C(=O)CC1([C@H]2COC[C@@H](C3CC3)N2S(=O)(=O)c2ccc(F)cc2)CC1
4,9000 nM,O=C(C(O)C1([C@H]2COC[C@@H](C3CC3)N2S(=O)(=O)c2ccc(Cl)cc2)CC1)N1CC2CCC(C1)N2 (stereo not given in full)
5,1500 nM,O=C(CC1([C@H]2COC[C@@H](C3CC3)N2S(=O)(=O)c2ccc(F)cc2)CC1)N1CCC(N2CCCCC2)CC1
6,30000 nM,O=C(CC1([C@H]2CO[C@H]3CCC[C@H]3N2S(=O)(=O)c2ccc(Cl)cc2)CC1)N1CCC(CO)CC1
7,8000 nM,O=C(CC1([C@H]2CO[C@H]3CCC[C@H]3N2S(=O)(=O)c2ccc(Cl)cc2)CC1)N1CCC(N2CCCCC2)CC1
8,1900 nM,CC(C)(CO)N1CCN(C(=O)CC2([C@H]3COC[C@@H](C4CC4)N3S(=O)(=O)c3ccc(Cl)cc3)CC2)CC1
9,30000 nM,O=C(CC1([C@H]2CO[C@H]3CCC[C@H]3N2S(=O)(=O)c2ccc(Cl)cc2)CC1)N1CC[C@@H](CO)C1

# Test system: not listed separately
# Assay: Inhibition of gamma-secretase in HEK293 cells expressing APP London mutant assessed as reduction in amyloid beta 40 level after 5 hrs by immunoassay
# Conditions: Homo sapiens, HEK293, 5 h
row,IC50,SMILES
1,671 nM,O=S(=O)(c1ccc(Cl)cc1)N1[C@@H](CO)CCC[C@H]1c1cccc(F)c1
2,316 nM,O=S(=O)(c1ccc(Cl)cc1)N1[C@H](c2cccc(F)c2)CCC[C@@H]1C1(O)CC1

# Test system: not listed separately
# Assay: Inhibition of gamma-secretase in HEK293 cells expressing human APP Swedish/London mutant assessed as reduction in amyloid beta 40 level after 5 hrs by sandwich immunoassay
# Format: cell-based
# Conditions: HEK293, 5 h
# How it was run: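 HEK293 cells stably transfected with human APP cDNA carrying Swedish and London mutations were exposed to inhibitor for 5 h. Aβ40 in conditioned medium was measured by MSD sandwich immunoassay (TAG-G2-10/biotin-4G8). IC50 came from a four-parameter variable-slope nonlinear fit, with duplicate or triplicate measurements per experiment.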
row,SMILES,IC50
1,O=C(C(O)C1([C@H]2COC[C@@H](C3CC3)N2S(=O)(=O)c2ccc(Cl)cc2)CC1)N1C2CCC1CC(N1CCCCC1)C2 (stereo not given in full),24 nM
2,O=C(CC1([C@H]2COC[C@@H](C3CC3)N2S(=O)(=O)c2ccc(Cl)cc2)CC1)N1CC2CCC(C1)N2,3.5 nM
3,O=C(CC1([C@H]2COC[C@@H](C3CC3)N2S(=O)(=O)c2ccc(F)cc2)CC1)N1CCN(CCO)CC1,32 nM
4,O=C(CC1([C@H]2COC[C@@H](C3CC3)N2S(=O)(=O)c2ccc(Cl)cc2)CC1)N1CC2CCC(C1)N2CCO,6 nM
5,O=C(CC1([C@H]2COC[C@@H](C3CC3)N2S(=O)(=O)c2ccc(Cl)cc2)CC1)N1C2CCC1CC(N1CCCCC1)C2 (stereo not given in full),12 nM
6,CC(=O)N1C2CCC1CN(C(=O)CC1([C@H]3COC[C@@H](C4CC4)N3S(=O)(=O)c3ccc(Cl)cc3)CC1)C2,18 nM

# Further lines, results first:
row,IC50,SMILES
1,67 nM,CC(=O)N1CCN(C(=O)CC2([C@H]3COC[C@@H](C4CC4)N3S(=O)(=O)c3ccc(F)cc3)CC2)CC1
2,16 nM,O=C(CC1([C@H]2CO[C@H]3CCC[C@H]3N2S(=O)(=O)c2ccc(Cl)cc2)CC1)N1CC[C@@H](O)C1
3,14 nM,C[C@H]1CN(C(C)(C)CO)CCN1C(=O)CC1([C@H]2COC[C@@H](C3CC3)N2S(=O)(=O)c2ccc(F)cc2)CC1
4,10 nM,O=C(C(O)C1([C@H]2COC[C@@H](C3CC3)N2S(=O)(=O)c2ccc(Cl)cc2)CC1)N1CC2CCC(C1)N2 (stereo not given in full)
5,30 nM,O=C(CC1([C@H]2COC[C@@H](C3CC3)N2S(=O)(=O)c2ccc(F)cc2)CC1)N1CCC(N2CCCCC2)CC1
6,1.8 nM,O=C(CC1([C@H]2CO[C@H]3CCC[C@H]3N2S(=O)(=O)c2ccc(Cl)cc2)CC1)N1CCC(CO)CC1
7,1.7 nM,O=C(CC1([C@H]2CO[C@H]3CCC[C@H]3N2S(=O)(=O)c2ccc(Cl)cc2)CC1)N1CCC(N2CCCCC2)CC1
8,5.9 nM,CC(C)(CO)N1CCN(C(=O)CC2([C@H]3COC[C@@H](C4CC4)N3S(=O)(=O)c3ccc(Cl)cc3)CC2)CC1
9,18 nM,O=C(CC1([C@H]2CO[C@H]3CCC[C@H]3N2S(=O)(=O)c2ccc(Cl)cc2)CC1)N1CC[C@@H](CO)C1

# Test system: Mus musculus
# Assay: In vivo inhibition of gamma-secretase in CRND8 transgenic mouse model of Alzheimers disease expressing APP Swedish/Indiana familial mutant assessed as reduction in amyloid beta 40 level in plasma at 30 mg/kg administered as single dose via oral gavage after 3 hrs by sandwich immunoassay
# Format: functional
# Conditions: not given
# How it was run: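 Transgenic CRND8 mice (5–7 weeks, male and female, counterbalanced, singly housed) received a single oral gavage dose in 20% hydroxypropyl-β-cyclodextrin. Mice were killed by CO2 at 3 h, and EDTA plasma was collected from the posterior vena cava. Plasma Aβ40 was quantified by MSD sandwich immunoassay (biotin-4G8/S-tag G2-10) and compared with a vehicle-only group.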
row,SMILES,inhibition in vivo at 30 mg/kg
1,CC(C)(CO)N1CCN(C(=O)CC2([C@H]3COC[C@@H](C4CC4)N3S(=O)(=O)c3ccc(Cl)cc3)CC2)CC1,89%

# Target: T1, Cytochrome P450 3A4
# Assay: Inhibition of recombinant human CYP3A4 expressed in baculovirus infected insect cells using fluorescent substrate
# Format: ADME
# Conditions: not given
row,SMILES,IC50
1,O=C(C(O)C1([C@H]2COC[C@@H](C3CC3)N2S(=O)(=O)c2ccc(Cl)cc2)CC1)N1C2CCC1CC(N1CCCCC1)C2 (stereo not given in full),> 30000 nM
2,O=C(CC1([C@H]2COC[C@@H](C3CC3)N2S(=O)(=O)c2ccc(F)cc2)CC1)N1CCN(CCO)CC1,> 30000 nM
3,O=C(CC1([C@H]2COC[C@@H](C3CC3)N2S(=O)(=O)c2ccc(Cl)cc2)CC1)N1CC2CCC(C1)N2CCO,> 30000 nM
4,O=C(CC1([C@H]2COC[C@@H](C3CC3)N2S(=O)(=O)c2ccc(Cl)cc2)CC1)N1C2CCC1CC(N1CCCCC1)C2 (stereo not given in full),> 30000 nM
5,CC(=O)N1C2CCC1CN(C(=O)CC1([C@H]3COC[C@@H](C4CC4)N3S(=O)(=O)c3ccc(Cl)cc3)CC1)C2,30000 nM

# Continued, values first:
row,IC50,SMILES
1,30000 nM,CC(=O)N1CCN(C(=O)CC2([C@H]3COC[C@@H](C4CC4)N3S(=O)(=O)c3ccc(F)cc3)CC2)CC1
2,> 30000 nM,O=C(CC1([C@H]2CO[C@H]3CCC[C@H]3N2S(=O)(=O)c2ccc(Cl)cc2)CC1)N1CC[C@@H](O)C1
3,> 30000 nM,C[C@H]1CN(C(C)(C)CO)CCN1C(=O)CC1([C@H]2COC[C@@H](C3CC3)N2S(=O)(=O)c2ccc(F)cc2)CC1
4,> 30000 nM,O=C(C(O)C1([C@H]2COC[C@@H](C3CC3)N2S(=O)(=O)c2ccc(Cl)cc2)CC1)N1CC2CCC(C1)N2 (stereo not given in full)
5,> 30000 nM,O=C(CC1([C@H]2COC[C@@H](C3CC3)N2S(=O)(=O)c2ccc(F)cc2)CC1)N1CCC(N2CCCCC2)CC1
6,30000 nM,O=C(CC1([C@H]2CO[C@H]3CCC[C@H]3N2S(=O)(=O)c2ccc(Cl)cc2)CC1)N1CCC(CO)CC1
7,21000 nM,O=C(CC1([C@H]2CO[C@H]3CCC[C@H]3N2S(=O)(=O)c2ccc(Cl)cc2)CC1)N1CCC(N2CCCCC2)CC1
8,> 30000 nM,CC(C)(CO)N1CCN(C(=O)CC2([C@H]3COC[C@@H](C4CC4)N3S(=O)(=O)c3ccc(Cl)cc3)CC2)CC1
9,30000 nM,O=C(CC1([C@H]2CO[C@H]3CCC[C@H]3N2S(=O)(=O)c2ccc(Cl)cc2)CC1)N1CC[C@@H](CO)C1

# Target: T1, Cytochrome P450 3A4
# Assay: Inhibition of CYP3A4 (unknown origin) preincubated with enzyme
# Format: ADME
# Conditions: not given
# How it was run: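 Recombinant CYP3A4 was pre-incubated with compound, and data were collected 30 min after the compound was combined with enzyme. Read-out was fluorescent product formed from a […] substrate. Values are means of two experiments.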
row,IC50,SMILES
1,30000 nM,O=S(=O)(c1ccc(Cl)cc1)N1[C@@H](CO)CCC[C@H]1c1cccc(F)c1
2,< 500 nM,O=S(=O)(c1ccc(Cl)cc1)N1[C@H](c2cccc(F)c2)CCC[C@@H]1C1(O)CC1

# Target: T1, Cytochrome P450 3A4
# Assay: Inhibition of CYP3A4 (unknown origin)
# Format: ADME
# Conditions: not given
# How it was run: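 Recombinant CYP3A4 was co-incubated with compound, and fluorescent product formed from a […] coumarin or fluorescein substrate was read out. Values are means of two experiments.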
row,IC50,SMILES
1,13900 nM,O=S(=O)(c1ccc(Cl)cc1)N1[C@@H](CO)CCC[C@H]1c1cccc(F)c1
2,< 900 nM,O=S(=O)(c1ccc(Cl)cc1)N1[C@H](c2cccc(F)c2)CCC[C@@H]1C1(O)CC1

# Test system: not listed separately
# Assay: AUC (0 to 6 hrs) in Sprague-Dawley rat at 30 mg/kg, po by LC-MS/MS analysis
# Format: ADME, organism-based
# Parameters: dose 30 mg/kg, time < 6 hr, route oral
# Conditions: in vivo
# How it was run: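 Two fasted male Sprague-Dawley rats per compound, femoral-artery cannulated, were dosed orally in 0.5% methylcellulose. Serial heparinized blood was taken at 0.5, 1, 2, 3, 4 and 6 h, and plasma was stored at -20 °C. Compound levels were measured by LC-MS/MS using compound-specific SRM transitions from [MH]+, and AUC was taken over 0–6 h.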
row,SMILES,AUC(0-t) at 6 h
1,O=C(C(O)C1([C@H]2COC[C@@H](C3CC3)N2S(=O)(=O)c2ccc(Cl)cc2)CC1)N1C2CCC1CC(N1CCCCC1)C2 (stereo not given in full),267 ng·h/mL
2,O=C(CC1([C@H]2COC[C@@H](C3CC3)N2S(=O)(=O)c2ccc(Cl)cc2)CC1)N1CC2CCC(C1)N2,1160 ng·h/mL
3,O=C(CC1([C@H]2COC[C@@H](C3CC3)N2S(=O)(=O)c2ccc(F)cc2)CC1)N1CCN(CCO)CC1,1970 ng·h/mL
4,O=C(CC1([C@H]2COC[C@@H](C3CC3)N2S(=O)(=O)c2ccc(Cl)cc2)CC1)N1CC2CCC(C1)N2CCO,2730 ng·h/mL
5,O=C(CC1([C@H]2COC[C@@H](C3CC3)N2S(=O)(=O)c2ccc(Cl)cc2)CC1)N1C2CCC1CC(N1CCCCC1)C2 (stereo not given in full),1290 ng·h/mL

# The next lines start with the values.
row,AUC(0-t) at 6 h,SMILES
1,3160 ng·h/mL,CC(=O)N1CCN(C(=O)CC2([C@H]3COC[C@@H](C4CC4)N3S(=O)(=O)c3ccc(F)cc3)CC2)CC1
2,254 ng·h/mL,O=C(C(O)C1([C@H]2COC[C@@H](C3CC3)N2S(=O)(=O)c2ccc(Cl)cc2)CC1)N1CC2CCC(C1)N2 (stereo not given in full)
3,575 ng·h/mL,O=C(CC1([C@H]2COC[C@@H](C3CC3)N2S(=O)(=O)c2ccc(F)cc2)CC1)N1CCC(N2CCCCC2)CC1
4,36 ng·h/mL,O=C(CC1([C@H]2CO[C@H]3CCC[C@H]3N2S(=O)(=O)c2ccc(Cl)cc2)CC1)N1CCC(CO)CC1
5,464 ng·h/mL,CC(C)(CO)N1CCN(C(=O)CC2([C@H]3COC[C@@H](C4CC4)N3S(=O)(=O)c3ccc(Cl)cc3)CC2)CC1
